SENP8 block-1: SENP8 protease inhibitors, primary screen, biochemical, luminescence | Sentrin-specific protease 8 (Homo sapiens), Q96LD8 | purified SENP8, Z-RLRGG-aminoluciferin cleavage | inhibition, % at 10 µM | actives 1.2% (n = 330,000) | AID 2540, 2010; in the data active = inhibition above about 50%
SENP7 block: SENP7 protease inhibitors, primary screen, biochemical, luminescence, uHTS | inhibition, % at 5 µM | Sentrin-specific protease 7 (Homo sapiens), Q9BQF6 | AID 434973, 2010 | actives 1.5% (n = 330,000) | recombinant SENP7, Z-RLRGG-aminoluciferin luminescence, 40 min;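 active = inhibition above about 50% at the single test dose, limit read from the data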;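 note: plate controls were DMSO with enzyme for no effect and no enzyme buffer wells for full effect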
SENP6 block: SENP6 protease inhibitors, primary screen, biochemical, luminescence, uHTS; Recombinant SENP6 catalytic domain, aminoluciferin luminescence; Sentrin-specific protease 6 (Homo sapiens), Q9GZR1; inhibition, % at 10 µM; actives 1.8% (n = 330,000); AID 2599, 2010;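 active = inhibition above about 50% at the single tested dose, limit read from the data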;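 note: plate controls were DMSO wells with enzyme for no effect and DMSO wells lacking enzyme for full effect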
Target sequence (Q9GZR1 628-1112 limits assumed): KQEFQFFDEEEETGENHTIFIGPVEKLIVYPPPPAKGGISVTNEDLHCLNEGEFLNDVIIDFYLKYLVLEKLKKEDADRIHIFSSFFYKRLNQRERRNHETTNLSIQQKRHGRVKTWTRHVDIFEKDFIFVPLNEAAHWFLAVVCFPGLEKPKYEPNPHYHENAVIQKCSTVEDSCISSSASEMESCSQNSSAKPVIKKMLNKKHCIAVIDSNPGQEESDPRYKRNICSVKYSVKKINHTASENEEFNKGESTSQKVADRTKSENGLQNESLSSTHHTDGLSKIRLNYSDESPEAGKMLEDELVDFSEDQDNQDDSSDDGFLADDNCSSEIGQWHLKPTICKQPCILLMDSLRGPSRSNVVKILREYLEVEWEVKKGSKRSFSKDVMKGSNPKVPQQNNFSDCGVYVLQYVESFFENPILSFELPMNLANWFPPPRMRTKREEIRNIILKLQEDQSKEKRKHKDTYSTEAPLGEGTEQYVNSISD
SENP1 FRET inh: human SENP1 catalytic domain inhibitors, primary screen, biochemical, FRET, uHTS. Sentrin-specific protease 1 (Homo sapiens), Q9P0U3. recombinant SENP1 catalytic domain, CyPet-SUMO1-YPet FRET cleavage. inhibition, % at 10 µM. actives 0.21% (n = 360,000). AID 624204, 2012;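 active = inhibition at least 30% at 10 µM, raw YFP signal under a set limit, fluorescence ratio 0.5 to 1.5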;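 note: 0% = enzyme with DMSO and 100% = no enzyme wells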
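Test system: hSENP1 catalytic domain, recombinant; Amount: 20 pM final SENP1 enzyme; Medium: Tris pH 8 buffer plus EDTA, NaCl, BME, BSA, NP40, catalase; Schedule: 50 min enzyme reaction, room temperature, light-protected; Technique: FRET fluorescence in CFP and YFP emission channels; Controls: no-enzyme wells low, DMSO-plus-enzyme wells high control.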
Platelet DG rel: inhibitors of platelet dense granule secretion, primary screen, cell-based, MLPCN, human platelets; human platelet-rich plasma, SFLLRN dense granule ATP release, luminescence; inhibition, %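 (compounds screened at 7.5 µM in platelet-rich plasma)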; actives 0.22% (n = 300,000); AID 1663, 2009;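 active = mean replicate score, as percent of positive control, at or above 50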
SENP8 block-2: human SENP8 protease inhibitors, primary screen, biochemical, fluorescence, Nedd8 protein substrate, uHTS; recombinant SENP8; AID 602440, 2012; inhibition, % at 20 µM; actives 0.64% (n = 360,000); in the data active = inhibition mostly above about 40%, no sharp cut-off; inactive = mostly below about 27%
SENP8 conf: SENP8 protease inhibitors, retest, confirmation, biochemical, luminescence, single concentration. Recombinant SENP8, Z-RLRGG-aminoluciferin luminescence, 60 min. inhibition, % at 12.5 µM. shares compounds with SENP7 block. actives 40% (n = 6,200);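 active = mean inhibition across replicates above about 50%, limit read from the data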
SENP6 conf: SENP6 protease inhibitors, confirmation, biochemical, luminescence, single concentration | shares compounds with SENP7 block | recombinant SENP6, Z-RLRGG-aminoluciferin luminescence | inhibition, % at 12.5 µM | actives 58% (n = 6,200) | AID 488915, 2010
SENP7 conf: SENP7 protease inhibitors, retest, confirmation, biochemical, luminescence, single concentration | shares compounds with SENP7 block | recombinant SENP7, Z-RLRGG-aminoluciferin luminescence, 40 min | inhibition, % at 12.5 µM | actives 69% (n = 6,200)
Casp3 SENP sel: caspase-3 protease inhibitors, confirmation, selectivity assay for SENP inhibitor project, biochemical, single concentration. actives 60% (n = 6,200). purified caspase-3, Z-DEVD-aminoluciferin luminescence, 60 min. shares compounds with SENP7 block. AID 488918, 2010. inhibition, % at 12.5 µM;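 active = mean inhibition above about 50%, limit read from the data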;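 note: plate controls were enzyme with DMSO for no effect and wells without caspase-3 for full effect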
Luc interf: counter-screen for SENP inhibitors: luminescence interference; shares compounds with SENP7 block; Pre-incubated SENP8/Z-RLRGG-aminoluciferin, luciferase luminescence interference; inhibition, % at 12.5 µM; actives 39% (n = 6,200); AID 488919;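 active = mean inhibition above about 50% when retested at one dose, limit read from the data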;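 note: plate controls were DMSO wells with completed reaction for no effect and substrate without enzyme for full effect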
* hit, by the source's call; i = inactive; · = no result given. A selection: hits, their analogues and other compounds. The true share with any hit is near 2.6%.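 Rule for the calls, unless noted: active = mean inhibition above about 50% in the one-dose retest (limit read from the data); inactive = the rest.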

SMILES	SENP8 block-1	SENP7 block	SENP6 block	SENP1 FRET inh	Platelet DG rel	SENP8 block-2	SENP8 conf	SENP6 conf	SENP7 conf	Casp3 SENP sel	Luc interf
COc1ccccc1CCNC(=O)c1c(N)[nH]c(C(=O)c2ccccc2)c1-c1ccc(Br)cc1	·	·	·	1	·	8	·	·	·	·	·
CCOc1ccc(/C=C2/SC(=O)NC2=S)cc1	45	10	74*	-8	-21	12	19	20	41	8	22
O=C(NCCCl)c1ccc(OCc2ccccc2)cc1Cl	-4	11	14	-1	-29	15	·	·	·	·	·
CS(=O)(=O)Nc1ccc(N2CCN(c3ccc(C(F)(F)F)cn3)CC2)nc1	-10	0	-1	-9	5	-209	·	·	·	·	·
Oc1ccccc1C=NNc1nc2ccccc2s1	·	·	·	-50	·	-124	·	·	·	·	·
O=S(=O)(c1ccccc1)N(CC(O)CN1CCOCC1)c1ccccc1 (centres undefined)	77*	-9	-12	2	-17	10	11	10	8	-2	-5
O=C(/C=C/c1c(F)cccc1Cl)Nc1ccncc1	33	62*	65*	1	-11	7	-5	1	44	17	27
O=C1C(C2=C(O)c3ccccc3C2=O)=Nc2ccccc21	79*	17	89*	23	4	60*	14	95*	100*	60*	20
Cc1cc(C)c2c(c1)C(=O)/C(=C/c1ccc(C(=O)O)cc1)CC2	75*	5	92*	3	8	10	62*	51*	53*	58*	19
CCCCC1=NN(C(=O)c2cccnc2)C(O)(C(F)(F)F)C1 (centres undefined)	-7	3	-17	2	0	23	·	·	·	·	·
S=C(Nc1ccc(Cl)cc1)c1nc2ccccc2s1	1	57*	18	-1	1	31	9	7	0	5	2
COc1ccc2cc3cc(C(=O)N(C)C4CCCCC4)oc3nc2c1	52*	61*	60*	-1	-2	-400	6	4	32	38	-1
NC(=O)C[C@H](N)c1cn([C@@H](CC(N)=O)C(=O)N2CCNCC2)nn1	-11	3	3	2	·	22	·	·	·	·	·
COc1ccccc1CCn1c(N)c(C#N)c2nc3ccccc3nc21	23	25	51*	-51	-1	-283	-20	-6	-3	-6	-3
C[C@H](CO)N1C[C@H](C)[C@@H](CN(C)C(=O)Nc2ccc(F)cc2)Oc2ncc(-c3ccc(F)cc3)cc2C1=O	·	·	·	-2	·	-5	·	·	·	·	·
Cc1ccc(CNc2ccc3c(c2)nc(C)n3C)cc1	-20	-3	-8	2	10	-149	·	·	·	·	·
NC(=O)CC1Nc2cccc3cccc(c23)NC1=O (centres undefined)	77*	34	91*	-9	8	-19	-2	6	6	1	-2
NC(=O)CCC(NC(=O)OCc1ccccc1)C(=O)OCC(=O)c1ccccc1 (centres undefined)	·	·	·	2	·	11	·	·	·	·	·
Cc1c2cc(O)c(=O)cc-2oc2cc(O)c(O)cc12	8	2	16	-14	6	-166	·	·	·	·	·
Nc1ncnc2c1ncn2[C@@H]1O[C@H](C(=O)N[C@H]2c3ccccc3C[C@H]2O)[C@@H](O)[C@H]1O	·	·	·	1	·	28	·	·	·	·	·
CCOc1ccc(C(=O)NCc2ccc3c(c2)OCO3)cc1OCC	1	2	-6	2	-4	-2	·	·	·	·	·
COC(=O)[C@]12CCCCC=C1N(Cc1ccc(Cl)cc1Cl)C(=O)[C@H](CC(=O)NCCc1ccccc1OC)C2	·	·	·	0	·	16	·	·	·	·	·
COC(=O)Cc1ccc2sc(-c3ccccc3)nc2c1	94*	100*	94*	1	39	0	96*	98*	101*	96*	94*
CCCCn1c(SCCN2CCCCC2)nc2c1c(=O)n(C)c(=O)n2C	·	·	·	1	·	11	·	·	·	·	·
O=c1[nH]c2ccccc2nc1/C=C/c1ccccc1	56*	56*	10	-21	4	-395	14	27	49	42	16
SMILES	SENP8 block-1	SENP7 block	SENP6 block	SENP1 FRET inh	Platelet DG rel	SENP8 block-2	SENP8 conf	SENP6 conf	SENP7 conf	Casp3 SENP sel	Luc interf
COc1cc(O)cc2cc3c(c(O)c12)C(=O)CC(C)(O)O3 (centres undefined)	21	13	58*	-56	·	11	2	9	17	24	30
COC(=O)c1ccc(-c2ccc(C(c3c(C)[nH][nH]c3=O)c3c(C)[nH][nH]c3=O)o2)cc1	4	7	15	-6	-5	-16	·	·	·	·	·
CC(Sc1nnc(N)s1)C(=O)NC1CCCCC1C (centres undefined)	1	-5	1	1	7	20	·	·	·	·	·
O=C(NCCCNC(=O)c1ccc(-c2cc(Cl)ccc2Cl)o1)c1cnccn1	6	-1	-2	1	2	8	·	·	·	·	·
C/C(=N\OC(=O)c1ccc(Cl)cc1)c1nccs1	28	88*	72*	5	23	8	28	28	65*	41	32
O=C(Nc1ccc(N2CCCC2)cc1)c1cccc(F)c1	89*	93*	94*	-3	8	20	87*	86*	96*	80*	75*
O=C(Nc1ccc2c(c1)OCCO2)Nc1ccc2c(c1)OCO2	53*	72*	71*	1	10	4	65*	64*	86*	72*	9

Bioassay records as filed in PubChem.
